# The source made the active and inactive calls. The rule behind the calls is not given here.
# Columns and labels:
# Homo sapiens [1] = species on record: Homo sapiens; experiment: Selectivity ratio of IC50 for DNAPK (unknown origin) to IC50 for ATM (unknown origin)
# Procedure, shortened: (§1)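 Enzymatic selectivity calculated as the off-target enzyme IC50 over the ATM enzyme IC50. IC50s in µM, taken as means of at least 3 (ATM) or 2 (other enzymes) independent measurements.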
# [2] = target: DNA-dependent protein kinase catalytic subunit (Homo sapiens, UniProt P78527); experiment: Inhibition of DNAPK (unknown origin) using p53-based peptide substrate preincubated for 5 min prior to ATP addition
# [3] = Thermodynamic solubility of the compound in 0.1M aqueous phosphate buffer at pH 7.4 after 24 hrs by LC-UV analysis; assay type: physicochemical; details: read-out: Therm_solubility
# Procedure, shortened: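 Solid samples equilibrated in 0.1 M aqueous phosphate buffer, pH 7.4, for 24 h at 25 °C.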
# Homo sapiens [4] = species on record: Homo sapiens; experiment: Selectivity ratio of IC50 for human recombinant PI3Kbeta to IC50 for ATM (unknown origin); procedure, shortened: as §1
# [5] = target: Phosphatidylinositol 4,5-bisphosphate 3-kinase catalytic subunit gamma isoform (Homo sapiens, UniProt P48736); experiment: Inhibition of human recombinant PI3Kgamma using PIP2/ATP as substrate incubated for 20 mins followed by substrate addition by Kinase Glo reagent based luminescence assay
# [6] = target: Vascular endothelial growth factor receptor 2 (Homo sapiens, UniProt P35968); experiment: Inhibition of KDR (unknown origin)
# Homo sapiens [7] = species on record: Homo sapiens; experiment: Selectivity ratio of IC50 for C-terminal FLAG-tagged recombinant mTOR (1362 to 2549 residues) (unknown origin) to IC50 for ATM (unknown origin); procedure, shortened: as §1
# Homo sapiens [8] = species on record: Homo sapiens; experiment: Selectivity ratio of IC50 for human recombinant PI3Kalpha to IC50 for ATM (unknown origin); procedure, shortened: as §1
# [9] = target: T1, Serine-protein kinase ATM (Homo sapiens, UniProt Q13315); experiment: Inhibition of ATM (unknown origin) using p53 as substrate incubated for 30 mins followed by substrate addition measured after 2 hrs in presence of ATP by HTRF method
# T1 sequence (Q13315 whole entry): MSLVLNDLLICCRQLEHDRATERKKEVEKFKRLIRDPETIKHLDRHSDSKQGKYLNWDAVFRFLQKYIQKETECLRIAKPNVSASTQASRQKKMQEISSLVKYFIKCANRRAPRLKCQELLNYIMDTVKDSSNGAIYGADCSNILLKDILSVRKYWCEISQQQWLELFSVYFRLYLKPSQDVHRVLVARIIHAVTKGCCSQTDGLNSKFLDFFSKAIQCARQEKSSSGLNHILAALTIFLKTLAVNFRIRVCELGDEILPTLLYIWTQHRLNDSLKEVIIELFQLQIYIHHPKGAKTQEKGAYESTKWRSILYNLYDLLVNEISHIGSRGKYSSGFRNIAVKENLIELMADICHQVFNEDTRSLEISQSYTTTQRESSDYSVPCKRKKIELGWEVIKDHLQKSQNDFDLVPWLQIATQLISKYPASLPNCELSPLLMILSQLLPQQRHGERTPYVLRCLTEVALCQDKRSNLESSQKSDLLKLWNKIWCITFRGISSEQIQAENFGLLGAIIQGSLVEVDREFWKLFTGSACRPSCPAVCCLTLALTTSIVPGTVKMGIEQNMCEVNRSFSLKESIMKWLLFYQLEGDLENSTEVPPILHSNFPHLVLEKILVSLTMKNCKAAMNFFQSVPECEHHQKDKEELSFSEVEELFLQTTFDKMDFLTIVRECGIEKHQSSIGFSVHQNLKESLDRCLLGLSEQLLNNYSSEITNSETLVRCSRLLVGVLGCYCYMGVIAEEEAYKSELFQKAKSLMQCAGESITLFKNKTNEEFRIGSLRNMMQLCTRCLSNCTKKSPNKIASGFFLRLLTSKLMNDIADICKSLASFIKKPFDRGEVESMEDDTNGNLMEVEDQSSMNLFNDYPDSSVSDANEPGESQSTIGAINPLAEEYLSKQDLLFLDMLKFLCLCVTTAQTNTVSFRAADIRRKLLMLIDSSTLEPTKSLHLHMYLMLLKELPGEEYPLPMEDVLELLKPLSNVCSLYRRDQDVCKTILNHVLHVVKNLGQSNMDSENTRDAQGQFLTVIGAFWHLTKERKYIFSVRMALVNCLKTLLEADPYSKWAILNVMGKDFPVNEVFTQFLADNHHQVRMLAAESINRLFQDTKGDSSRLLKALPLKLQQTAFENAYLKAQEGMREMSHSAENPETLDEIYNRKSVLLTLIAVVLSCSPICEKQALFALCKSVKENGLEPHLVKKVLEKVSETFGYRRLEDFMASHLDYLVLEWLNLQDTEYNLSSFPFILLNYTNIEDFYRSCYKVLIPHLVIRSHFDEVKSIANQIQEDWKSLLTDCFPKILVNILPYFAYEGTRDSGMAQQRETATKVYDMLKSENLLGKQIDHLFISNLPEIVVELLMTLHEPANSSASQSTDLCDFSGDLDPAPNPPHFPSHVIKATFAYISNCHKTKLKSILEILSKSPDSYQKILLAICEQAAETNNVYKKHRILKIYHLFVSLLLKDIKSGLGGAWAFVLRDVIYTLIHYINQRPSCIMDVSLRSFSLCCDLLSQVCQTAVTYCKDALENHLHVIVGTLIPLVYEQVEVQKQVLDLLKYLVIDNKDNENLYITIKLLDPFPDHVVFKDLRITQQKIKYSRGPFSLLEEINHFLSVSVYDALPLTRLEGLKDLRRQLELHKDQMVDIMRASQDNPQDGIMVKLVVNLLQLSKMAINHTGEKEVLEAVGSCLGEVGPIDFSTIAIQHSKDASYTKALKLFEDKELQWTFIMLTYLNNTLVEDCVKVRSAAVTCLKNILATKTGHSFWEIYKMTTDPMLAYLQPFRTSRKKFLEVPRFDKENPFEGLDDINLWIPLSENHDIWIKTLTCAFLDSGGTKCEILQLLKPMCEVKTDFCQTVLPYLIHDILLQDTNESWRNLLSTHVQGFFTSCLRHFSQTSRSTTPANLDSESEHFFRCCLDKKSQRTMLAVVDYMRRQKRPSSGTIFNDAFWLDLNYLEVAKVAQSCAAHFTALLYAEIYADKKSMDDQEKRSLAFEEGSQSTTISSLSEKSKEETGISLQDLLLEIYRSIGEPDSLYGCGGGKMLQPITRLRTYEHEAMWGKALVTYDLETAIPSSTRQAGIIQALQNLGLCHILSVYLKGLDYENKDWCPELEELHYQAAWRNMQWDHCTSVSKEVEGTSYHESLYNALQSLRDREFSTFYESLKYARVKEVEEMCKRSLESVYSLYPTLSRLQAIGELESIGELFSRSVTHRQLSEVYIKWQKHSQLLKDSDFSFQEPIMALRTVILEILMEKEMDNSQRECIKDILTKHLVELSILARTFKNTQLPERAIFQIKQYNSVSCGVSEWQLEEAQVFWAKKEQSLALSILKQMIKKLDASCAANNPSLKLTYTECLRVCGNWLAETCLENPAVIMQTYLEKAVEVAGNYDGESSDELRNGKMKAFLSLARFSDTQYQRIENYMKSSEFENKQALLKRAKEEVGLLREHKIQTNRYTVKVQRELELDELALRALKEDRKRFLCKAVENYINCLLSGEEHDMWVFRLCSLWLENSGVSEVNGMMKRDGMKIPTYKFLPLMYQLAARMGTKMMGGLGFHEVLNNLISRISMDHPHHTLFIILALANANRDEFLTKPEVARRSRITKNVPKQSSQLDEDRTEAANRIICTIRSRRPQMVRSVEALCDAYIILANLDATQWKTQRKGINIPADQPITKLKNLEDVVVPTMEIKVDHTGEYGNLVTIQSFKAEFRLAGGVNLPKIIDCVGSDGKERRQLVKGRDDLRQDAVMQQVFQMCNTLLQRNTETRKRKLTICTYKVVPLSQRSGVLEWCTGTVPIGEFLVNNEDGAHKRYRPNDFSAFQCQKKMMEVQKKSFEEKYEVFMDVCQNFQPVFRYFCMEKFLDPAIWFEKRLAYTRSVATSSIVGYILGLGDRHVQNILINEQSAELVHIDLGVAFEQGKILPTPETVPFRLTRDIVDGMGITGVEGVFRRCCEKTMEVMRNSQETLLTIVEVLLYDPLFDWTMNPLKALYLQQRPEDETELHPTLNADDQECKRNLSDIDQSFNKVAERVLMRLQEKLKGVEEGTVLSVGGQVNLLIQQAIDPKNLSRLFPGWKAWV
# in vitro [10] = details: rat, hepatocytes
# [11] = target: Serine/threonine-protein kinase mTOR (Homo sapiens, UniProt P42345); experiment: Inhibition of C-terminal FLAG-tagged recombinant mTOR (1362 to 2549 residues) (unknown origin) using Biotin-Ahx-Lys-Lys-Ala-Asn-Gln-Val-Phe-Leu-Gly-Phe-Thr-Tyr-Val-Ala-Pro-Ser-Val-Leu-Glu-Ser-Val-Lys-Glu-NH2 as substrate after 90 mins by AlphaScreen assay
# [12] = target: T1, Serine-protein kinase ATM; experiment: Inhibition of ATM phosphorylation at Ser-1981 residue in human HT-29 cells incubated for 1 hr followed by X-ray irradiation by Hoechst staining based fluorescence plate reader analysis; assay type: cell-based
# [13] = target: Glycogen synthase kinase-3 beta (Homo sapiens, UniProt P49841); experiment: Inhibition of GSK3beta (unknown origin)
# Sequence of Glycogen synthase kinase-3 beta (P49841 whole entry): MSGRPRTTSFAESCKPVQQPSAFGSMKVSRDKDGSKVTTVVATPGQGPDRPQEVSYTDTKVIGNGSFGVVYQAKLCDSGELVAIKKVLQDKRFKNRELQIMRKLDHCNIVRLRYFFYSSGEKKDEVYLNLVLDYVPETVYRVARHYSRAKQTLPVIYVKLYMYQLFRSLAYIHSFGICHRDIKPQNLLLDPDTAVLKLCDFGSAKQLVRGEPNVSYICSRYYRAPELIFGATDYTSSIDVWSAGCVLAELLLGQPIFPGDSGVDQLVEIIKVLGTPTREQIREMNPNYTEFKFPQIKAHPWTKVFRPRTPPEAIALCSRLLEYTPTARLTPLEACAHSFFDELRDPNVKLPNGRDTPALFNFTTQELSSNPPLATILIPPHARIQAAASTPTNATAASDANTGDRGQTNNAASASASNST
# Homo sapiens [14] = species on record: Homo sapiens; experiment: Selectivity ratio of IC50 for ATR in human HT-29 cells to IC50 for ATM in human HT-29 cells; assay type: cell-based
# [15] = target: Serine/threonine-protein kinase ATR (Homo sapiens, UniProt Q13535); experiment: Inhibition of ATR in human HT-29 cells assessed as reduction in Chk1 phosphorylation at Ser-345 residue after 60 mins in presence of 4-nitroquinoline-1-oxide by Hoechst 33258 staining based plate reader analysis; assay type: cell-based
# in vitro [16] = details: human, hepatocytes
# [17] = target: Phosphatidylinositol 4,5-bisphosphate 3-kinase catalytic subunit beta isoform (Homo sapiens, UniProt P42338); experiment: Inhibition of human recombinant PI3Kbeta using PIP2/ATP as substrate incubated for 20 mins followed by substrate addition by Kinase Glo reagent based luminescence assay
# Sequence of Phosphatidylinositol 4,5-bisphosphate 3-kinase catalytic subunit beta isoform (P42338 whole entry, canonical isoform): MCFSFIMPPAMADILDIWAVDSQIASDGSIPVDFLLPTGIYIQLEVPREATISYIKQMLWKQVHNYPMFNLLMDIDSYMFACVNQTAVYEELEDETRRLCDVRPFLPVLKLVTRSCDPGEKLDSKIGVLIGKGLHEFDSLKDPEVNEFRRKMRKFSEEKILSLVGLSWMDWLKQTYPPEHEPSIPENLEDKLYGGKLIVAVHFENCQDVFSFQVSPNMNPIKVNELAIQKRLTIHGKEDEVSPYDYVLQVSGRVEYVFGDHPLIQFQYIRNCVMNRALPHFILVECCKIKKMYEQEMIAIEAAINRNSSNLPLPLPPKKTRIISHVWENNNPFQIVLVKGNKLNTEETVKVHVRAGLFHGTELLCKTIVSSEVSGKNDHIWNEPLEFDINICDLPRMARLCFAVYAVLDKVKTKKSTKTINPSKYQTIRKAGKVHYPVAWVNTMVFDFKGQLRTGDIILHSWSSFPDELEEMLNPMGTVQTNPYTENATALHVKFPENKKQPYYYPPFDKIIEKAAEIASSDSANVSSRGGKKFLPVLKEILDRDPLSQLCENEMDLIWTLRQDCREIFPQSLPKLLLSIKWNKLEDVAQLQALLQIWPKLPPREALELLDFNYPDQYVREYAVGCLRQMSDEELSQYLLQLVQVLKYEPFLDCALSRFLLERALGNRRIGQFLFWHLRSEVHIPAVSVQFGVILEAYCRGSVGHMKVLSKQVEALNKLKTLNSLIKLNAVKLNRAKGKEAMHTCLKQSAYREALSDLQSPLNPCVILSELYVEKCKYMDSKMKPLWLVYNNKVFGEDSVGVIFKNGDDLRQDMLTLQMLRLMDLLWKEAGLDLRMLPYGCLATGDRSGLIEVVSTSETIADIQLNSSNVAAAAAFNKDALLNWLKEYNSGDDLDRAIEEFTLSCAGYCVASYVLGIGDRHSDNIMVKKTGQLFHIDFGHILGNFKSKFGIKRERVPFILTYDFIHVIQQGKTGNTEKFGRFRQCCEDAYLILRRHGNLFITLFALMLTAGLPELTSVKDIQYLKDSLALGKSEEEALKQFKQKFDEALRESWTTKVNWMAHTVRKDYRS
# [18] = target: Phosphatidylinositol 4,5-bisphosphate 3-kinase catalytic subunit alpha isoform (Homo sapiens, UniProt P42336); experiment: Inhibition of human recombinant PI3Kalpha using PIP2/ATP as substrate incubated for 20 mins followed by substrate addition by Kinase Glo reagent based luminescence assay
# [19] = target: Voltage-gated inwardly rectifying potassium channel KCNH2 (Homo sapiens, UniProt Q12809)
# [20] = target: T1, Serine-protein kinase ATM; experiment: Inhibition of ATM in human HT-29 cells assessed as reduction in ATM phosphorylation at Ser-1981 residue up to 30 uM incubated for 1 hr followed by X-ray irradiation by Hoeschst staining based plate reader analysis; assay type: cell-based
# physchem = details: octanol/buffer, pH 7.4
# 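For logD in this document: determined by the shake flask method.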
IC50 [2] [nM],IC50 [5] [nM],IC50 [9] [nM],hepatocyte CLint at 1.5 h (in vitro [10]) [µL/min/1e6 cells],IC50 [11] [nM],IC50 [12] [nM],IC50 [15] [nM],hepatocyte CLint at 1.5 h (in vitro [16]) [µL/min/1e6 cells],IC50 [17] [nM],IC50 [18] [nM],Compound,Ratio IC50 (Homo sapiens [14]),other results
98,> 1000,8,74,3450,820,4400,12,5740,247,CCC(CC)CNc1c(C(N)=O)cnc2ccc(C#N)cc12,< 10,Ratio IC50 (Homo sapiens [1]): > 10; solubility thermodynamic at 24 h [3]: 19 µM; Ratio IC50 (Homo sapiens [4]): > 400; IC50 [6]: 8100 nM; Ratio IC50 (Homo sapiens [7]): > 400; Ratio IC50 (Homo sapiens [8]): > 10; IC50 [13]: 550 nM; IC50 [19]: 2300 nM
–,–,–,–,–,–,–,–,–,–,Cc1ccc([C@@H](C)Nc2c(C(N)=O)cnc3ccc(C#N)cc23)cc1,–,inhibition [20]: inactive
5,45,2,70,181,109,1900,11,21,8,C[C@@H](Nc1c(C(N)=O)cnc2ccc(-c3cccnc3)cc12)c1ccc(Cl)cc1,> 10,logD (physchem): > 4.3

# — ChEMBL document CHEMBL4477207, “Discovery of Novel 3-Quinoline Carboxamides as Potent, Selective, and Orally Bioavailable Inhibitors of Ataxia Telangiectasia Mutated (ATM) Kinase” (J Med Chem, 2016)
